Assay outcomes (PubChem BioAssay)
Sampled rows, rich in hits. Any-hit rate of the full collection: about 1.1%.
FAS-TE inh: inhibitors of human fatty acid synthase thioesterase domain; P49327; recombinant FAS-TE, OMFH fluorogenic substrate, fluorescence endpoint; inhibition, % at 15 µM; 360,000 tested, 0.67% active;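 active = compounds whose normalised, plate-corrected inhibition of enzyme fluorescence in the single-dose primary screen is 50% or more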
SENP1 inh: SENP1 (human) catalytic domain inhibition; Q9P0U3; recombinant SENP1 catalytic domain, CyPet-SUMO1-YPet FRET cleavage; inhibition, % at 10 µM; 360,000 tested, 0.21% active;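 active = inhibition at least 30% at 10 µM, raw YFP signal under a set limit, fluorescence ratio 0.5 to 1.5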
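system = hSENP1 catalytic domain, recombinant | reagent = SFCypet-SUMO1-SFYpet substrate at 25 nM | doses = one dose per compound, 10 µM, 0.5% DMSO | incubation = enzyme reaction for 50 min at room temperature, dark | measured by = FRET, CFP and YFP emission | controls = no-enzyme low, enzyme-DMSO high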
Arrestin-AP2 inh: inhibitors of human beta-arrestin and AP2 interaction. FITC-arrestin peptide / GST-AP2 beads, flow cytometry; AP2 beta2 appendage carries R879A mutation. inhibition, % at 10 µM. 340,000 tested, 0.31% active;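 active = inhibition above a set limit, near 3 SD of compounds lacking own fluorescence, cut at about 54% in these data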
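Assay system: GST-AP2 R879A bound to glutathione beads, E. coli-expressed; Medium: PBS with 0.05% Tween 20 and 0.1% BSA; Also added: fluorescein-tagged arrestin peptide at 50 nM final; Timing: 12 min plus 1 h, RT; Measured by: flow cytometry, FL1 (488/535 nm); Evaluation: percent drop in bead-associated FITC signal.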
JMJD2C inh: human JMJD2C demethylase inhibition | Q9H3R0 | GST-JMJD2C(1-420) H3K9me3 demethylation, DELFIA europium | inhibition, % at 2.35 µM | 330,000 tested, 0.069% active | AID 2099;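 active = more than half of a compound's replicate wells show inhibition beyond 50%, single wells judged on their own value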;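 note: signal counts dimethyl H3K9 product captured on neutravidin plate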
Arr-AP2 CP1: inhibitors of human beta-arrestin and AP2 interaction | shares compounds with Arrestin-AP2 inh | AID 504908 | 1,300 tested, 2% active | GST-AP2 beads, FITC arrestin peptide binding, flow cytometry; GST-fused beta2-adaptin appendage, R879A mutant | inhibition, % at 10 µM;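 active = inhibition above a set limit, roughly 3 SD of non-fluorescent compound noise, cut at about 38% in these data; inactive = inhibition at or below that limit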;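 note: loss of bead fluorescence from 50 nM FITC arrestin peptide bound to appendage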
Target sequence (P63010 whole entry, looked up, the tested form may be a part, one chain of several): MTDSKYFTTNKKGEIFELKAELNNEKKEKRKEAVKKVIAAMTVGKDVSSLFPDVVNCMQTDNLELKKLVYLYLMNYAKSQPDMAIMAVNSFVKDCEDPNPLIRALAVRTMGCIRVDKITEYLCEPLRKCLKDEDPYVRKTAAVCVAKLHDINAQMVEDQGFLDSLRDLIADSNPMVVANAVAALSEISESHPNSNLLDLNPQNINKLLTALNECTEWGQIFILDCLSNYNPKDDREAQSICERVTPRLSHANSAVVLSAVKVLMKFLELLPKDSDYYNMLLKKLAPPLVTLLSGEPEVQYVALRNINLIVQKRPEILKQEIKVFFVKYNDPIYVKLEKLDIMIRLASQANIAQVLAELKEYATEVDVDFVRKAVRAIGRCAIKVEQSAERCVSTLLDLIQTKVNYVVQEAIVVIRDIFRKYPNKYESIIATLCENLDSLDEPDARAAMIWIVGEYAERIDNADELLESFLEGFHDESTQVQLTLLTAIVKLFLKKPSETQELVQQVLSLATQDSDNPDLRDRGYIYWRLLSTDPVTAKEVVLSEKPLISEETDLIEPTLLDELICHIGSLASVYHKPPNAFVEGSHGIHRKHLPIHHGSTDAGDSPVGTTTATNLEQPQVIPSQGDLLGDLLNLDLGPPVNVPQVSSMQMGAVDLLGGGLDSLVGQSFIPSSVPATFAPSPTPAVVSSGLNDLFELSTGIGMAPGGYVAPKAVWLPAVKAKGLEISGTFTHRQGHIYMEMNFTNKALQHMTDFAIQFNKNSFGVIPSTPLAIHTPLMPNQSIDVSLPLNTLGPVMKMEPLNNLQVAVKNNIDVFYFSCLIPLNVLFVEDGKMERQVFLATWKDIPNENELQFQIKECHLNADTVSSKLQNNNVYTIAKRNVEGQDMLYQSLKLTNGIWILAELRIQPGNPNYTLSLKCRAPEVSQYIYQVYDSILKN
GST GSH counter: disrupts GST binding to glutathione beads, arrestin-AP2 artifact. GST-fluorescein binding to GSH beads, fluorescence, counter-screen. shares compounds with Arrestin-AP2 inh. AID 588338. 1,300 tested, 2% active. inhibition, % at 10 µM;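 active = inhibition above 50%, about 3 SD of the inhibition seen with non-fluorescent compounds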;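 note: fluorescein maleimide labelled GST captured on 4 micron glutathione beads; higher means more loss of bead fluorescence from quenching or blocked binding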
Of the large screens only hits and unclear results are named; the others gave an inactive call (follow-up assays come after a bar, where shown).

CCCn1c(SCC(=O)N2CCCCC2)nnc1C(C)C	Arrestin-AP2 inh 56 | Arr-AP2 CP1 inactive | GST GSH counter inactive
Cc1cccc(/C=C/c2onc(C)c2S(=O)(=O)N2CCC(C(=O)N3CCCCC3)CC2)c1	Arrestin-AP2 inh 55 | Arr-AP2 CP1 inactive | GST GSH counter inactive
CC(C)(C)NC(=O)C(c1ccnc2ccccc12)n1c(=O)c(-c2ccco2)nc2ccccc21 (stereo not given)	none (no result: FAS-TE inh, Arrestin-AP2 inh, JMJD2C inh)
Cn1c(=O)n(C)c2cc(N3CCOCC3)c(NC(=O)c3cccc(Cl)c3)cc21	none | Arr-AP2 CP1 inactive | GST GSH counter inactive
CC1(c2ccc(Cl)cc2)NC(=O)N(CC(=O)N2CCc3ccccc3C2)C1=O (stereo not given)	none
Cc1cc(C)c(C#N)c(SCc2ccccc2)n1	none
O=C(/C=C/c1ccc(Cl)cc1)NC(=S)Nc1ccc(CN2CCOCC2)cc1	Arrestin-AP2 inh 105 | Arr-AP2 CP1 inactive | GST GSH counter inactive
Cc1cc(NC(=O)c2cccs2)n(-c2nc3ccccc3[nH]2)n1	Arrestin-AP2 inh 76 | Arr-AP2 CP1 inactive | GST GSH counter inactive
CN(C)CCCN1C(=O)CSC1c1ccccc1 (stereo not given)	none
COc1cc(OC)nc(-n2ncc(OC)c(Br)c2=O)n1	none
O=C(OCc1ccc(F)cc1)c1ccc2c(c1)-c1ccccc1C2=O	Arrestin-AP2 inh 94 | Arr-AP2 CP1 inactive | GST GSH counter inactive
CCOC(=O)C1CCN(C(=O)c2ccc(N3CCOCC3)c([N+](=O)[O-])c2)CC1	Arrestin-AP2 inh 64 | Arr-AP2 CP1 inactive | GST GSH counter inactive
O=C(Nc1ccc(NC(=O)c2cccs2)cc1Cl)c1ccco1	none
Nn1c(SCC(=O)N2CCN(S(=O)(=O)c3ccccc3)CC2)nnc1-c1cccs1	Arrestin-AP2 inh 99 | Arr-AP2 CP1 inactive | GST GSH counter inactive
CC(=O)c1ccc(NC(=O)CN2CCC(C(=O)c3ccc4c(c3)OCCO4)CC2)cc1	none
CCc1ccc(-c2cc(C)no2)cc1S(=O)(=O)N1CCC(C)CC1	none
Cc1ccc(-n2cnc3c(sc4nc(N5CCOCC5)c5c(c43)CCCC5)c2=O)cc1	none
C[C@H](CO)N1C[C@H](C)[C@@H](CN(C)S(=O)(=O)c2ccc(F)cc2)Oc2c(NC(=O)CCC(F)(F)F)cccc2C1=O	none
COc1cc(C(=O)Nc2cc3c(cc2N2CCCCC2)n(C)c(=O)n3C)cc(OC)c1OC	none | Arr-AP2 CP1 inactive | GST GSH counter inactive
COc1cc(/C=C2\SC(=S)N(NC(=O)c3cccc(O)c3)C2=O)ccc1O	none
O=C(CCNS(=O)(=O)c1ccc(Br)cc1)NNC(=O)C1COc2ccccc2O1 (stereo not given)	none
Cc1ccc(NC(=O)CNC2CCCCC2)cc1Cl	none
CCn1c(=O)n(CC(=O)Nc2cc(OC)c(OC)c(OC)c2)c(=O)c2ccccc21	none | Arr-AP2 CP1 inactive | GST GSH counter inactive
COc1ccc(C(=O)NNC(=O)CCCCC(=O)NNC(=O)c2ccc(OC)cc2)cc1	Arrestin-AP2 inh 62.3 | Arr-AP2 CP1 inactive | GST GSH counter inactive
Cc1c(NC(=S)N/N=C/c2ccc(N(C)C)cc2)c(=O)n(-c2ccccc2)n1C	none
COc1ccccc1NS(=O)(=O)c1cccc(NC(=O)C2CC(=O)N(Cc3ccccc3)C2)c1 (stereo not given)	Arrestin-AP2 inh 60 | Arr-AP2 CP1 inactive | GST GSH counter inactive
CCn1c(=O)n(CC)c2cc(N3CCCC3)c(NC(=O)c3cc(Cl)ccc3OC)cc21	Arrestin-AP2 inh 54 | Arr-AP2 CP1 inactive | GST GSH counter inactive
CC(C)c1ccc2[nH]c(O)c(N=NC(=O)c3cccc(S(=O)(=O)Nc4ccccc4Cl)c3)c2c1	Arrestin-AP2 inh 100 | Arr-AP2 CP1 inactive | GST GSH counter inactive
COc1ccc2nc3n(c(=O)c2c1)-c1cc2ccccc2cc1C(=O)NC3Cc1ccc(O)cc1 (stereo not given)	none (no result: Arrestin-AP2 inh, JMJD2C inh)
CC12CCC(=O)N1C(C(=O)OCC(=O)Nc1cccc(S(=O)(=O)N3CCCCCC3)c1)CS2 (stereo not given)	none
Cc1cc(NC(=O)c2ccccc2)n(-c2nc3ccccc3[nH]2)n1	none | Arr-AP2 CP1 inactive | GST GSH counter inactive
Cc1cccc(CN2CCN(C3CN(Cc4cn(Cc5cccc(C(F)(F)F)c5)nn4)S(=O)(=O)C3)CC2)c1 (stereo not given)	none (no result: Arrestin-AP2 inh, JMJD2C inh)
COc1ccccc1Nc1ccc(N)cc1	none
Cc1csc(NC(=O)CSc2nnc(-c3ccoc3C)n2Cc2ccco2)n1	none
Cc1ccc(NC(=O)COC(=O)C2CSC3(C)CCC(=O)N23)cc1S(=O)(=O)N1CCOCC1 (stereo not given)	Arrestin-AP2 inh 64 | Arr-AP2 CP1 inactive | GST GSH counter inactive
COc1ccc(C(=O)Nc2cc(C)nn2-c2nc3ccccc3[nH]2)c(OC)c1	none | Arr-AP2 CP1 inactive | GST GSH counter inactive
Cc1cccc(/N=C/c2c(O)ccc3oc4c(c23)CCCC4)n1	none
CCCC(=O)OCCNc1cc(SCc2ccco2)c2nonc2c1[N+](=O)[O-]	none
COc1cccc(OC)c1C(=O)Nc1cc(C)nn1-c1nc2ccccc2[nH]1	none | Arr-AP2 CP1 inactive | GST GSH counter inactive
CN(C)S(=O)(=O)N1CCN(c2ccc([N+](=O)[O-])c(N3CCCCC3)c2)CC1	none
COc1cc2c(cc1OC)C(=O)CCS2	Arrestin-AP2 inh 74.6 | Arr-AP2 CP1 inactive | GST GSH counter inactive
CCC(C)NC(=O)C1CCN(S(=O)(=O)N2CCC3(CC2)OCCO3)CC1 (stereo not given)	none
CCn1c(=S)[nH]c2nc3c(cc2c1=O)CCCC3	none
Cc1ccc(CN2CCN(Cc3cn[nH]c3-c3ccccc3)CC2CCO)o1 (stereo not given)	none
O=C(Nc1ccc(NC(=O)c2cccs2)c(Cl)c1)c1cccs1	Arrestin-AP2 inh 54.9 | Arr-AP2 CP1 inactive | GST GSH counter inactive
Nc1c(N(C(=O)Nc2ccc(Cl)c(Cl)c2)C2CCCC2)c(=O)[nH]c(=O)n1Cc1ccccc1	Arrestin-AP2 inh 84 | Arr-AP2 CP1 inactive | GST GSH counter inactive
O=C(CNc1cc(S(=O)(=O)N2CCCC2)ccc1OCC(F)(F)F)Nc1cc(Cl)cc(Cl)c1	none (no result: FAS-TE inh, SENP1 inh, Arrestin-AP2 inh)
CCOC(=O)C1=C(COC(=O)C(C)(C)Oc2ccc(Cl)cc2)NC(=O)NC1C (stereo not given)	none | Arr-AP2 CP1 inactive | GST GSH counter inactive
Cc1ccccc1CN1CCN(C(=O)c2ccc(S(=O)(=O)NCc3ccco3)cc2)CC1	none | Arr-AP2 CP1 inactive | GST GSH counter inactive
O=C(Nc1cc([N+](=O)[O-])ccc1Cl)c1ccc2c(c1)OCO2	Arrestin-AP2 inh 89.5 | Arr-AP2 CP1 inactive | GST GSH counter inactive
Cc1nn(-c2ccc(F)cc2)c(Cl)c1/C=C/C(=O)OCC(=O)Nc1c(F)c(F)c(F)c(F)c1F	Arrestin-AP2 inh 104.1 | Arr-AP2 CP1 inactive | GST GSH counter inactive
COc1cccc(NC(=O)Cn2c(=O)n(-c3cc(OC)c(OC)c(OC)c3)c(=O)c3ccccc32)c1	none
C=CCSc1nnc(NC(=O)C2CC(=O)N(Cc3ccc(C)cc3)C2)s1 (stereo not given)	Arrestin-AP2 inh 56 | Arr-AP2 CP1 inactive | GST GSH counter inactive
CCc1ccc2[nH]c(=O)c(CN(CCCN3CCOCC3)C(=O)Nc3ccccc3)cc2c1	none
COc1ccc(CN(Cc2cc3cc4c(cc3[nH]c2=O)OCO4)C(=O)NC2CCCCC2)cc1	none | Arr-AP2 CP1 inactive | GST GSH counter inactive
